Source: ChEMBL document CHEMBL4014307, “Diindolylmethane Derivatives: Potent Agonists of the Immunostimulatory Orphan G Protein-Coupled Receptor GPR84” (J Med Chem, 2017)
The source made the active and inactive calls.

What was measured:
[1] = target: T1, G-protein coupled receptor 84 (Homo sapiens, UniProt Q9NQS5); assay: Agonist activity at Gi coupled human GPR84 expressed in CHO cells assessed as inhibition of forskolin-induced cAMP accumulation at 10 uM after 15 mins in presence of [3H]-cAMP by radiometric assay relative to decanoic acid; type: functional, cell-based
T1 sequence (Q9NQS5 whole entry): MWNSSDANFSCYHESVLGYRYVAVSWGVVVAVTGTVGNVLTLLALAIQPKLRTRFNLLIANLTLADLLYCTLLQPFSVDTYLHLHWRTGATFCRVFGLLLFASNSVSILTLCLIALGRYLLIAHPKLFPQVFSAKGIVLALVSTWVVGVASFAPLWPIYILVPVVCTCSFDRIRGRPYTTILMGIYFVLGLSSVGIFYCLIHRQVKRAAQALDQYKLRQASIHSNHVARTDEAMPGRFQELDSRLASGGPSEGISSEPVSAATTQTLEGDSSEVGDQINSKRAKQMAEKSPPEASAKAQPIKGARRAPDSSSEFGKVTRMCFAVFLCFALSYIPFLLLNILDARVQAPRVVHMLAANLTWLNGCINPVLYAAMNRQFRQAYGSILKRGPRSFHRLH
How it was run: (§1)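 Forskolin (10 µM) added with or without test compound for 15 min. Cells lysed in hot (90 °C) EDTA/Triton X-100 solution. cAMP measured radiometrically with bovine adrenal binding protein and [³H]cAMP, expressed as % of forskolin-alone response.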

[2] = target: T1, G-protein coupled receptor 84; assay: Agonist activity at Gi coupled human GPR84 expressed in CHO cells assessed as inhibition of forskolin-induced cAMP accumulation after 15 mins in presence of [3H]-cAMP by radiometric assay; type: functional, cell-based; how it was run: as §1
[3] = target: T1, G-protein coupled receptor 84; assay: Agonist activity at human GPR84 expressed in CHO cells assessed as beta-arrestin recruitment at 10 uM after 90 mins by beta-galactosidase complementation assay relative to embelin; type: cell-based
How it was run: (§2)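 CHO cells co-expressing human GPR84–β-galactosidase fragment and β-arrestin–complementary fragment, 20,000 per well. Compounds in DMSO (final ≤1 %) added for 90 min, then detection reagent for 60 min at rt; luminescence read. Three to five independent experiments in duplicate.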

CHO = assay: Effect on forskolin-induced cAMP accumulation in CHO cells preincubated for 5 mins followed by forskolin addition measured after 15 mins in presence of [3H]-cAMP by radiometric assay; type: ADME, cell-based, Cricetulus griseus; settings: chinese hamster, 0.25 h
How it was run: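 CHO cells stably expressing human GPR84, or the parent non-transfected CHO line, incubated in HBSS (pH 7.4) at 37 °C with RO-20-1724 (final 40 µM). Forskolin (10 µM) added with or without test compound for 15 min. Cells lysed in hot (90 °C) EDTA/Triton X-100 solution. cAMP measured radiometrically with bovine adrenal binding protein and [³H]cAMP, expressed as % of forskolin-alone response.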

[4] = target: Free fatty acid receptor 1 (Homo sapiens, UniProt O14842); assay: Agonist activity at Gq protein coupled human FFAR1 expressed in human 1321N1 cells assessed as induction of intracellular calcium level at 10 uM measured at 1.2 secs time interval by Fluo-4-AM dye based fluorescence assay; type: functional, cell-based
Chain of Free fatty acid receptor 1 (O14842 whole entry): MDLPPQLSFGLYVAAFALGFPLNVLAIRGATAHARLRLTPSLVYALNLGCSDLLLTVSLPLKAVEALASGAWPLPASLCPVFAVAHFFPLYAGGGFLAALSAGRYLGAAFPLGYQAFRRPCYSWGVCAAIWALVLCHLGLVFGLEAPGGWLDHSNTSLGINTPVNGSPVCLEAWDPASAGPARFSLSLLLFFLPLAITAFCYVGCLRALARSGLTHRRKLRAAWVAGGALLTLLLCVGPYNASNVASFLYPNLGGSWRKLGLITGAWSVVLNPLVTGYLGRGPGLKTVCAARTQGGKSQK
How it was run: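 1321N1 astrocytoma cells retrovirally expressing human FFAR1, 50,000 per well, loaded 60 min at rt in dark with 3 µM Fluo-4-AM and 0.06 % Pluronic F-127 in HBSS. Compounds at 10 µM final; antagonist mode uses 30 min preincubation before TUG-424 (final 1 µM). Fluorescence at 520 nm (excitation 485 nm), 90 reads at 1.2 s intervals. Normalized to TUG-424 at 10 µM (agonist) or 1 µM (antagonist).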

[5] = target: T2, Free fatty acid receptor 4 (Homo sapiens) (UniProt Q5NUL3); assay: Agonist activity at human FFAR4 expressed in CHO cells assessed as beta-arrestin recruitment at 10 uM after 90 mins by beta-galactosidase complementation assay; type: cell-based
T2 sequence (whole entry): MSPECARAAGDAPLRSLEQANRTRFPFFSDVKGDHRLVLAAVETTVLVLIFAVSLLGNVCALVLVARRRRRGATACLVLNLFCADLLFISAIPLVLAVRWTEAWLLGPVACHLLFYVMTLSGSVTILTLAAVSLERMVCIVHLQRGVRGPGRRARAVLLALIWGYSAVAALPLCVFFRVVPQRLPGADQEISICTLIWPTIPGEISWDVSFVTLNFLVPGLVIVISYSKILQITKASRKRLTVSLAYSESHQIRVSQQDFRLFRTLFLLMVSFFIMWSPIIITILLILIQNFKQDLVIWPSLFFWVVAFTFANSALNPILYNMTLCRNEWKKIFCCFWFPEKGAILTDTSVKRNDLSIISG
How it was run: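 Human FFAR4 in CHO β-galactosidase complementation cells, 30,000 per well, serum-free F12 ~4 h before assay; final DMSO 1 %, compounds 10 µM. Agonist mode: 90 min with agonist, then detection 60 min rt dark; luminescence. 3–4 experiments in duplicate.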

[6] = target: T2, Free fatty acid receptor 4 (Homo sapiens); assay: Antagonist activity at human FFAR4 expressed in CHO cells assessed as inhibition of TUG-89-induced beta-arrestin recruitment at 10 uM preincubated for 30 mins followed by TUG-89 addition measured after 90 mins by beta-galactosidase complementation assay; type: cell-based
[7] = target: G-protein coupled receptor 35 (Homo sapiens) (UniProt Q9HC97); assay: Agonist activity at human GPR35 at 10 uM
Chain of G-protein coupled receptor 35 (Homo sapiens) (Q9HC97 whole entry): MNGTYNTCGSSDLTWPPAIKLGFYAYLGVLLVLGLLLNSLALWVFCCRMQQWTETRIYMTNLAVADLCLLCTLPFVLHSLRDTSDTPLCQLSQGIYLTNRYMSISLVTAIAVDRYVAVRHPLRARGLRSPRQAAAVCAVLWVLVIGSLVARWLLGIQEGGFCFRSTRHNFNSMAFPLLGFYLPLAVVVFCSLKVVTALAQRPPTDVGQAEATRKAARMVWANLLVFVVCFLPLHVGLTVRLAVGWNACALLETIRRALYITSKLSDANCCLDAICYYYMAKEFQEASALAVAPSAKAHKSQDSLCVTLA

[8] = target: T3, Aryl hydrocarbon receptor (Homo sapiens, UniProt P35869); assay: Activation of AhR in human HepG2 cells assessed as induction of CYP1A1 mRNA expression at 5 to 20 uM after 18 hrs by RT-PCR method; type: ADME, cell-based
T3 sequence (P35869 whole entry): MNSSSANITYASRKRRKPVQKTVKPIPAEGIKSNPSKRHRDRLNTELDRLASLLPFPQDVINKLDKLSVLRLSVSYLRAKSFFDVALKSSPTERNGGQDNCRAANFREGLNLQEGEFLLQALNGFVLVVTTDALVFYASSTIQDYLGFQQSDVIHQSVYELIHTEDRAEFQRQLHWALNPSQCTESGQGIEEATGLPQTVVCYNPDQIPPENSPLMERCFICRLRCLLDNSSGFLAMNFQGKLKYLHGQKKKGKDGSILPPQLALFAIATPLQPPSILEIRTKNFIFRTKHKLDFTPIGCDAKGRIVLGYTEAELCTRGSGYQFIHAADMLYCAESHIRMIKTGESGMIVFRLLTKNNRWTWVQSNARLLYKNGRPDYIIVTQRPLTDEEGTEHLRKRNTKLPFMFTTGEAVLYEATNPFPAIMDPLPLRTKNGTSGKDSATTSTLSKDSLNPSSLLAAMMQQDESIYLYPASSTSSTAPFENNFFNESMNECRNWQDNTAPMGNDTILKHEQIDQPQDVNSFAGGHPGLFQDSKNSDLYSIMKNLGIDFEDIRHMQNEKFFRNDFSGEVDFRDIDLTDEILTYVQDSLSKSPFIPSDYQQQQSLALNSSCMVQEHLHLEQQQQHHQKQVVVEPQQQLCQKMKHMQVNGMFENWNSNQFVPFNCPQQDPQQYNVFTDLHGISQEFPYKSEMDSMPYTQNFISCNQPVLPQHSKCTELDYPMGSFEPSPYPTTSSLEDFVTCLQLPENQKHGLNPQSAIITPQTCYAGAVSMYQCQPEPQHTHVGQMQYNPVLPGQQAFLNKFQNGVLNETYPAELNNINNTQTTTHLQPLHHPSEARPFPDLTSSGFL
How it was run: (§3)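 HepG2 cells (3x10^5 cells/ml) stimulated 18 h with 5 µM or 20 µM test compound or left untreated; 3-methylcholanthrene (10 µM) as positive control. RNA extracted for read-out; three independent experiments.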

[9] = target: T1, G-protein coupled receptor 84; assay: Agonist activity at human GPR84 expressed in CHO cells assessed as beta-arrestin recruitment after 90 mins by beta-galactosidase complementation assay; type: cell-based; how it was run: as §2
[10] = Stability of the compound in water at 100 uM up to 24 hrs by HPLC-MS analysis; type: physicochemical; settings: buffer
How it was run: (§4)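 Stock (2.5 mM in methanol/acetonitrile 1:1) diluted to 100 µM final in water, 0.01 % aqueous ammonia (pH 9), 1 mM NaOH (pH 11), or artificial gastric acid (pepsin, NaCl, HCl; pH 1.2). Incubated at 37 °C up to 24 h, sampled at intervals. Analysed by LC-ESI-MS on C18 at 25 °C with water/2 mM ammonium acetate–acetonitrile gradient.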

[11] = Stability of the compound in 1 mM sodium hydroxide solution at 100 uM at pH 11 up to 24 hrs by HPLC-MS analysis; type: physicochemical; settings: buffer, pH 11, 24 h; how it was run: as §4
[12] = Stability of the compound in 0.01% ammonia solution at 100 uM at pH 9 up to 24 hrs by HPLC-MS analysis; type: physicochemical; settings: buffer, pH 9, 24 h; how it was run: as §4
[13] = Stability of the compound in pH 1.2 artificial gastric fluid containing HCl, NaCl and pepsin at 100 uM up to 24 hrs by HPLC-MS analysis; how it was run: as §4
[14] = target: T3, Aryl hydrocarbon receptor; assay: Activation of AhR in human HepG2 cells assessed as induction of CYP1A1 mRNA expression after 18 hrs by RT-PCR method; type: ADME, cell-based; how it was run: as §3
[15] = Stability of the compound in pH 1.2 artificial gastric fluid containing HCl, NaCl and pepsin assessed as parent compound remaining at 100 uM after 1 hr by HPLC-MS analysis; how it was run: as §4
[16] = Stability of the compound in pH 1.2 artificial gastric fluid containing HCl, NaCl and pepsin assessed as parent compound remaining at 100 uM after 2 hrs by HPLC-MS analysis; how it was run: as §4
[17] = Stability of the compound in pH 1.2 artificial gastric fluid containing HCl, NaCl and pepsin assessed as parent compound remaining at 100 uM after 4 hrs by HPLC-MS analysis; how it was run: as §4
[18] = target: T1, G-protein coupled receptor 84; assay: Ratio of EC50 for human GPR84 expressed in CHO cells assessed as beta-arrestin recruitment to EC50 for Gi coupled human GPR84 expressed in CHO cells assessed as inhibition of forskolin-induced cAMP accumulation; type: functional, cell-based
[19] = target: T3, Aryl hydrocarbon receptor; assay: Activation of AhR in human HepG2 cells assessed as induction of CYP1A1 mRNA expression at 20 uM after 18 hrs by RT-PCR method; type: ADME, cell-based; how it was run: as §3
[20] = target: T3, Aryl hydrocarbon receptor; assay: Activation of AhR in human HepG2 cells assessed as induction of CYP1A1 mRNA expression at 10 uM after 18 hrs by RT-PCR method; type: ADME, cell-based
How it was run: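 HepG2 cells seeded at 3x10^5 cells/ml were exposed to compound for 18 h alongside untreated cells and a 3-methylcholanthrene (10 µM) positive control. Total RNA was then extracted for transcript measurement. Three independent experiments were run.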

[21] = target: T1, G-protein coupled receptor 84; assay: Agonist activity at Gi coupled human GPR84 expressed in CHO cells assessed as inhibition of forskolin-induced cAMP accumulation up to 100 uM preincubated for 5 mins followed by forskolin addition measured after 15 mins in presence of [3H]-cAMP by radiometric assay; type: functional, cell-based
How it was run: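 Concentration-response in CHO-hGPR84 cells. Compound preincubated 5 min, then forskolin 10 µM added for a further 15 min. Maximal forskolin-induced cAMP without agonist set as 100 %. […] Mean ± SEM of 3 independent experiments in duplicate.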

Structure (SMILES)	Emax [1]	inhibition [2]	Emax [3]	Activity (CHO)	Activity [4]	Activity [5]	inhibition [6]	Activity [7]	EC50 [2]	EC50 [9]	Stability [10]	Stability [11]	Stability [12]	Stability [17]	also measured
Fc1cc(F)c2[nH]cc(Cc3c[nH]c4c(F)cc(F)cc34)c2c1	131%	Dose-dependent effect	385%	Non-Toxic	inactive	inactive	inactive	inactive	–	–	–	–	–	–	Activity [8]: Not Active
Fc1cccc2c(Cc3c[nH]c4c(F)cccc34)c[nH]c12	129%	–	99%	–	inactive	inactive	inactive	–	0.113 µM	6.07 µM	Stable	Stable	Stable	–	Stability [13]: Stable
c1ccc2c(Cc3c[nH]c4ccccc34)c[nH]c2c1 [ARUNDINE]	125%	Dose-dependent effect	60%	Non-Toxic	inactive	inactive	inactive	inactive	–	–	Stable	Stable	Stable	35%	fold change (FC) [1]: 29; Activity [14]: Dose-dependent effect; Stability [15]: 63%; Stability [16]: 49%
Fc1ccc2[nH]cc(Cc3c[nH]c4ccc(F)cc34)c2c1	117%	Dose-dependent effect	125%	Non-Toxic	inactive	inactive	inactive	inactive	0.08 µM	4.33 µM	Stable	Stable	Stable	57%	Ratio EC50 [18]: 54; Activity [19]: Not Active
Cc1ccc2cc3c(ccc4ccccc43)c3c2c1CC3 [3-METHYLCHOLANTHRENE]	–	–	–	–	–	–	–	–	–	–	–	–	–	–	Activity [20]: Active; inhibition [21]: inactive
